Reference: ChEMBL document CHEMBL4513216, “Probing the Open Global Health Chemical Diversity Library for Multistage-Active Starting Points for Next-Generation Antimalarials” (ACS Infect Dis, 2020)

Assay: Toxicity liver stage against HepG2, at 10uM
Format: cell-based
Parameters: test concentration 10 uM, cell line HepG2-A16-CD81EGFP
Details: human, HepG2-A16-CD81EGFP cells; read-out: INHIBITION
How it was run: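 Uninfected HepG2-A16-CD81EGFP cells, 3 × 10^3 per well, 1536-well, plated on prespotted compound at 10 μM final, parasite-free screening media added to match infected plates; puromycin 10 μM positive, DMSO 0.5% negative; run in parallel with 48 h PbLuc assay at 37 °C, 5% CO2; viability by CellTiter-Glo luminescence, normalized to controls.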

SMILES | cytotoxicity at 10 µM
O=C1N(Cc2ccccc2)C[C@H]2CN(Cc3ccccc3Cl)CCN12 | 2.23%
CC1=C[C@@H](CN2CCCC2)[C@H](C(C)C)C[C@H]1Cc1nnc(C)o1 | 2.47%
COCCn1/c(=N\C(=O)CN(C)S(C)(=O)=O)sc2cccc(F)c21 | -11.5%
CC(=O)N1CCC2(CC1)NC(=O)[C@H]1CN(Cc3cccnc3)C[C@H]12 | -1.77%
O=C(NC1CC1)N1CC[C@H]2[C@H]1CCN2c1ncccn1 | 3.08%
CC(=O)N1CCC2(CCCN(S(=O)(=O)c3ccc(F)cc3)C2)C1 (stereo not drawn) | 2.26%
CC1(C)Cc2ccccc2-c2nc(NCCO)[nH]c(=O)c21 | -5.46%
CNC(=O)[C@H]1CCS(=O)(=O)[C@@H]2CN(Cc3ccc(OC)cc3)C[C@H]12 | -10.3%
Cc1ccc(-c2nc(C3CCN(C(=O)c4ccnn4C)CC3)no2)cn1 | -5.17%
c1cnnc(N[C@@H]2CC[C@@H]3CN(Cc4ccc5cc[nH]c5c4)C[C@@H]32)c1 | -0.423%
Cc1cc(C)nc(C2(C)CCCN2CCO)n1 (stereo not drawn) | -3.89%
CNC(=O)C1CN(c2ccnc(C)n2)CCN1Cc1ccccc1 (stereo not drawn) | 8.48%
NCCC(=O)N1CCC2(CC1)CN(C(=O)Cc1cccc(Cl)c1)CCO2 | 5.56%
CC(C#N)CNC(=O)Nc1ccc(-c2ccc[nH]2)cc1 (stereo not drawn) | 1.2%
NC(=O)c1cnc(NCC(=O)NCc2ccccc2)c(Cl)c1 | 3.89%
Cc1ccc(NC(=O)N2CCOC(C)(c3cnn(C)c3)C2)c(C)c1 (stereo not drawn) | 6.05%
Cc1c(F)cccc1NC(=O)N(C(C)CS(C)(=O)=O)C1CC1 (stereo not drawn) | 8.29%
O=C(c1cnc(NCCC2CCCO2)c(Cl)c1)N1CCCCC1 (stereo not drawn) | -2.01%
COc1cc(C(=O)NS(=O)(=O)c2cncc(Br)c2)cc(OC)c1C | 4.77%
O=C(NCCc1ccccn1)N1CCOC(c2ccccc2Cl)C1 (stereo not drawn) | -7.75%
CC(C)(NS(C)(=O)=O)c1nc(-c2cccc(Cl)c2)no1 | 2.31%
COc1ccc(CNC2CCN(CCc3ccncc3)CC2)cc1O | -10.5%

SMILES | cytotoxicity at 10 µM
CC(C(=O)NCc1ccnc(N(C)C)c1)n1cncn1 (stereo not drawn) | -9.7%
Cc1nc(C(C)(C)NC(=O)Nc2cccc(C#N)c2)no1 | -7.79%
O=C(NS(=O)(=O)c1cc(Cl)sc1Cl)c1cccc2c1OCCO2 | 5.32%
Cc1nc(CCNC(=O)N2CCC(Cc3cnn(C)c3)C2)cs1 (stereo not drawn) | -6.13%
Cc1cnn(CC2CCCCN2CC(=O)NCc2ccccn2)c1 (stereo not drawn) | -6.16%
Cc1nn(C)cc1CN1CCCn2nc(CNC(=O)C3CCC3)cc2C1 | 2.84%
COCCn1cnnc1Cn1ccnc1-c1ccccc1C | -7.58%
NC(=O)NCCC(=O)NCc1cccnc1N1CCc2ccccc2C1 | 4.92%
CN(C)CCNC(=O)c1ccc(OC2CCN(S(C)(=O)=O)CC2)c(Cl)c1 | 1.33%
Cc1nc[nH]c1CN1CCN(C(=O)c2cccs2)[C@H]2CS(=O)(=O)C[C@H]21 | -0.0714%
Cc1ncsc1C(=O)N(C)Cc1cccnc1 | -5.57%
Cc1cnn(C2CCCN(C(=O)COc3ccc(C(N)=O)cc3)C2)c1 (stereo not drawn) | -0.0295%
CC(C)C(Sc1nnnn1-c1ccccc1)C(=O)NCc1cccnc1 (stereo not drawn) | -3.02%
CN(C)C(=O)CS(=O)(=O)Cc1cc(Cl)c2c(c1)OCO2 | -6.24%
CSC(C)C(=O)N1CCCN(Cc2cscn2)CC1 (stereo not drawn) | -2.19%
CCOCC(O)CN1CCN(C(=O)Cc2ccccc2C)CC1 (stereo not drawn) | -3.43%
CCCSCC(=O)NS(=O)(=O)c1ccc2c(c1)OCCO2 | -9.78%
Fc1cccc(-c2nc(CN3CCOC(Cn4cncn4)C3)co2)c1 (stereo not drawn) | -11.4%
Cc1cccc(CN2C(=O)C[C@H]3[C@@H]2CCN3Cc2ccc(F)cc2)n1 | 2.2%
COc1ccc(CN2C[C@@H]3CN(Cc4ccoc4)C[C@@H]3C2=O)cc1 | -8.37%
O=C(Cc1ccccn1)N1C[C@H]2CC[C@@H](C1)N(Cc1ccccc1)C2=O | -13%
